The text below walks through data of ChEMBL document CHEMBL3751740, “New MKLP-2 inhibitors in the paprotrain series: Design, synthesis and biological evaluations” (Bioorg Med Chem, 2016).

Test [1] concerns the target T1, Kinesin-like protein KIF23 (Homo sapiens) (UniProt Q02241).
T1 sequence (whole entry): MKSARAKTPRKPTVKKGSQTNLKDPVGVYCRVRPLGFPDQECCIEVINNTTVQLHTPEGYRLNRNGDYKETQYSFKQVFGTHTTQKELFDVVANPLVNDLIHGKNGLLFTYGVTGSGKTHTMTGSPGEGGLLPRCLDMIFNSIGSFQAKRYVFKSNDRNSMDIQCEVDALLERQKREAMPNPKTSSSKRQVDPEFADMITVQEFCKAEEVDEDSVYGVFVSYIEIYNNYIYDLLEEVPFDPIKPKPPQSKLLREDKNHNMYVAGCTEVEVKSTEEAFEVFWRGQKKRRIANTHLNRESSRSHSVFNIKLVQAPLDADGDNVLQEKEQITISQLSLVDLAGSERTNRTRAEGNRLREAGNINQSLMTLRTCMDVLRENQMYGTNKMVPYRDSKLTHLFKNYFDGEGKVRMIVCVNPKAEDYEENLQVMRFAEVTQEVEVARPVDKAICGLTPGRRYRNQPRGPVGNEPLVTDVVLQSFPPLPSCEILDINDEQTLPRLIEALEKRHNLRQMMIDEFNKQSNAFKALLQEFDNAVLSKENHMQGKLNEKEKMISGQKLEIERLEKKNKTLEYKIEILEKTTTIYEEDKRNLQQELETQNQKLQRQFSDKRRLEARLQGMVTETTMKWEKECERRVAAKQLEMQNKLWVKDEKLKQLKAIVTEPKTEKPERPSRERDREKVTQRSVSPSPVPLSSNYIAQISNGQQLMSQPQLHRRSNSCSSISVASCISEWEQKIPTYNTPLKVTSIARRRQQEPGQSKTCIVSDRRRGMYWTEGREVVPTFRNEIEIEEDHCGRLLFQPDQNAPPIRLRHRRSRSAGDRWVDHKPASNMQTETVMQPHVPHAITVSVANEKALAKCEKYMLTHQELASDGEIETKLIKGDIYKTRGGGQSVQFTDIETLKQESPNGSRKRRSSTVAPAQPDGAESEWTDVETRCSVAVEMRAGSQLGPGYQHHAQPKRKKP
As to the kind of experiment: Inhibition of porcine brain microtubule-stimulated human recombinant GST-tagged MKLP1 ATPase activity at 15 uM by microplate reader in presence of Mg2+ ATP relative to control. Summed up:
(§1)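 Each kinesin motor domain was tested against MT-stimulated ATPase at 22 °C in triplicate, with compounds at 15 µM. Buffer was 7.5 mM PIPES-NaOH pH 7.0 with MgCl2, Taxol, ELIPA reagents and 1.25 mg/mL MTs. Reactions were started with 1 mM Mg2+ATP and read kinetically at 360 nm. Monastrol and AMP-PNP (1 mM) were the controls.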

In test [2] the target is Centromere-associated protein E (Homo sapiens) (UniProt Q02224). The test is described as follows: Inhibition of porcine brain microtubule-stimulated human recombinant GST-tagged CENP-E ATPase activity at 15 uM by microplate reader in presence of Mg2+ ATP relative to control. Summed up: as §1
Chain of Centromere-associated protein E (Homo sapiens) (Q02224 whole entry): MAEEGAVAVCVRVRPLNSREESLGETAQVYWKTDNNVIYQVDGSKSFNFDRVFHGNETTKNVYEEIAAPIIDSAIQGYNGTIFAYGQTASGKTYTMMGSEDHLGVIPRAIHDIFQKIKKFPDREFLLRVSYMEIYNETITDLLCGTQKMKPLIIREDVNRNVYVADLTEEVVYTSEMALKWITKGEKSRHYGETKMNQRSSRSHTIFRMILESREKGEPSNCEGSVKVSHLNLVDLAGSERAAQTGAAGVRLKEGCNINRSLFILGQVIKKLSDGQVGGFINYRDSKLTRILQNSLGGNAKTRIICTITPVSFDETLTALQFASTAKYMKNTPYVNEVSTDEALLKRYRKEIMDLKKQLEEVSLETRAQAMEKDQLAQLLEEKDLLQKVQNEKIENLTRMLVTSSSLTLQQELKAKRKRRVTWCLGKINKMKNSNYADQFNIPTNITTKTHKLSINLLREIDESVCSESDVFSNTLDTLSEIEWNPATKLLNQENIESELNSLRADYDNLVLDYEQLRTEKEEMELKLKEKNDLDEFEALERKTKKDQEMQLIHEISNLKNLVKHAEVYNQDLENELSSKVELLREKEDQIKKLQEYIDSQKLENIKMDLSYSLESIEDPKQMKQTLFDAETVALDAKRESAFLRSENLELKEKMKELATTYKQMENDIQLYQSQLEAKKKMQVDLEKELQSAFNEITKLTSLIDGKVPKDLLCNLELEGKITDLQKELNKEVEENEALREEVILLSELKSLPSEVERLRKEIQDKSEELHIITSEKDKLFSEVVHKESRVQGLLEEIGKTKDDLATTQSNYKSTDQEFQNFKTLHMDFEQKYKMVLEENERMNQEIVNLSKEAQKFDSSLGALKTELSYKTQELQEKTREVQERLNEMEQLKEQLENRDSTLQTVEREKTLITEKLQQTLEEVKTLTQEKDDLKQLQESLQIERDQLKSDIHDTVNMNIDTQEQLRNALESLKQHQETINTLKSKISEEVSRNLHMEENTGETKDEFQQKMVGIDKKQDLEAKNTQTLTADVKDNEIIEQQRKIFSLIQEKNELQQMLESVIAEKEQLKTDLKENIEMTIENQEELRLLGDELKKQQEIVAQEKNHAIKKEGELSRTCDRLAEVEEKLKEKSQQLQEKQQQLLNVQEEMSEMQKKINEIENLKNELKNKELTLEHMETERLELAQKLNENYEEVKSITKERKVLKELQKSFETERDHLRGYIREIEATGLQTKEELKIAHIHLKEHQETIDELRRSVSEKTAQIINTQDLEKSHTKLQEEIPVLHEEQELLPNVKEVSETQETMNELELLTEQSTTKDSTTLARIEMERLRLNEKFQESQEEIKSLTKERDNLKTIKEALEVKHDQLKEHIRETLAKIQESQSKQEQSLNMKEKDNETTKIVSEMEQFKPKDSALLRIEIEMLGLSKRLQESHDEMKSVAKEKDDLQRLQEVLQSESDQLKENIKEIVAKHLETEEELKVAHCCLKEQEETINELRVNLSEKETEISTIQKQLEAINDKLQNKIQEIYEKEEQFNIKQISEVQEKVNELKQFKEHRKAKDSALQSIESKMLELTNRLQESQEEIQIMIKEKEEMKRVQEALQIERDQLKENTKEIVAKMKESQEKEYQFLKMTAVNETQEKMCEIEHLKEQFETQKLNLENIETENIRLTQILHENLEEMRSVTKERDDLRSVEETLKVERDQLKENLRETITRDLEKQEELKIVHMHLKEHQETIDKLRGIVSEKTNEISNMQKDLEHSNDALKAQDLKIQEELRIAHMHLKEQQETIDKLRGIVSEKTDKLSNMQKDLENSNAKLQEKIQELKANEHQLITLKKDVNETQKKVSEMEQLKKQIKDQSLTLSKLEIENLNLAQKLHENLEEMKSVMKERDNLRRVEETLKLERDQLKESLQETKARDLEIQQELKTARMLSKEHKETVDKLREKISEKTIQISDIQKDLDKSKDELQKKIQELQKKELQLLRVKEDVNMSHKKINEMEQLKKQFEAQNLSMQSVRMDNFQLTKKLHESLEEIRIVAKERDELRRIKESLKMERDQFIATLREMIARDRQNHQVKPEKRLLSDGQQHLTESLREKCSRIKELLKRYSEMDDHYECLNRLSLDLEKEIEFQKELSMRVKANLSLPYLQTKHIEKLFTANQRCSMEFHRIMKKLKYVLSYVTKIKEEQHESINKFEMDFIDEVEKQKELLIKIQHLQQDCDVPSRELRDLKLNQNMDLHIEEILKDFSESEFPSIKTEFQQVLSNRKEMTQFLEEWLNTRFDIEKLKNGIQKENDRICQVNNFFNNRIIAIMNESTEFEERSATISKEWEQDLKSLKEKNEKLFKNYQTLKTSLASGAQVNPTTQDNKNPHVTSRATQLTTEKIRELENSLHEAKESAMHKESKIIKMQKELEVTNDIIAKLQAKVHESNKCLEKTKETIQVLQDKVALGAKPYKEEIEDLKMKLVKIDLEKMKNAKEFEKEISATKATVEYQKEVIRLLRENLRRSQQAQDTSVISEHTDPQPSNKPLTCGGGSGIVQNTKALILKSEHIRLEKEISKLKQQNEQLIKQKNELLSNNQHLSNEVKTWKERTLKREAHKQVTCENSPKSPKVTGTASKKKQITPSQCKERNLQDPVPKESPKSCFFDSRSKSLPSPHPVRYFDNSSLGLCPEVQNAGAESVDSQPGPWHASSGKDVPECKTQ
Test [3] concerns the target T2, Kinesin-like protein KIF11 (Homo sapiens) (UniProt P52732).
T2 sequence (whole entry): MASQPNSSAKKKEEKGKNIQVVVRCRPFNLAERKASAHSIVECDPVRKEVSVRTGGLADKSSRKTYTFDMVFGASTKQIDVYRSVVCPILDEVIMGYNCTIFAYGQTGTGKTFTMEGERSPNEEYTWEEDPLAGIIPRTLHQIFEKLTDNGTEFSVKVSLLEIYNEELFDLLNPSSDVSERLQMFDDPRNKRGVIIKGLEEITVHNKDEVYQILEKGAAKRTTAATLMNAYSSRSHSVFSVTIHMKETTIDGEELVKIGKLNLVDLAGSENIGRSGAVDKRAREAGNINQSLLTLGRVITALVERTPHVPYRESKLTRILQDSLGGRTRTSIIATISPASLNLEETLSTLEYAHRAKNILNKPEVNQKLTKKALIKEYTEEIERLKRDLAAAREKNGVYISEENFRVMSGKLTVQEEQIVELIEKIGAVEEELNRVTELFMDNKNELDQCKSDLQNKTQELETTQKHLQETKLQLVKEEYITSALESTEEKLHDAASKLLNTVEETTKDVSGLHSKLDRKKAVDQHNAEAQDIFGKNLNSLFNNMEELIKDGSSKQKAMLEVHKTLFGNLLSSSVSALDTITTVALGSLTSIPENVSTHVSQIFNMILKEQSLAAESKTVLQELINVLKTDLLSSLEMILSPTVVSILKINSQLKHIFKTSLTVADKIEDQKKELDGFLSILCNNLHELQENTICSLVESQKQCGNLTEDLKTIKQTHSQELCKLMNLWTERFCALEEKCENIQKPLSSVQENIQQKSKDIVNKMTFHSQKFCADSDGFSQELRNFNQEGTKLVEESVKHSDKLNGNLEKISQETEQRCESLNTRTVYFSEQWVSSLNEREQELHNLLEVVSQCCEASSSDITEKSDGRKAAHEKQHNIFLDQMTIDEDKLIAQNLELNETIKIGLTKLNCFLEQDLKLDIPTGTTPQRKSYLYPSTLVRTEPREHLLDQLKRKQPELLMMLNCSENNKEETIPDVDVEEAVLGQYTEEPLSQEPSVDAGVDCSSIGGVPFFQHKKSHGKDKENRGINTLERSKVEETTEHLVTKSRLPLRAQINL
The test is described as follows: Inhibition of porcine brain microtubule-stimulated human recombinant GST-tagged Eg5 ATPase activity at 15 uM by microplate reader in presence of Mg2+ ATP relative to control. An outline of the steps:
as §1

Molecules are shown by their SMILES.

For the molecule `COc1cccc2[nH]cc(/C(C#N)=C/c3cccnc3)c12`, the inhibition in test [1], in test [2] and in test [3] was less than 20% in each case.

`COc1ccc2[nH]cc(/C(C#N)=C/c3cccnc3)c2c1`: the inhibition in test [1], in test [2] and in test [3] was less than 20% throughout.

Regarding `N#C/C(=C\c1ccc2c(c1)OCO2)c1c[nH]c2ccccc12`, the inhibition in test [1], in test [2] and in test [3] was less than 20% throughout.

For the molecule `N#C/C(=C\c1cccnc1)c1c[nH]c2ccc(OCc3ccccc3)cc12`, the inhibition in test [1], in test [2] and in test [3] was less than 20% throughout.

Regarding `COc1ccc2c(/C(C#N)=C/c3cccnc3)c[nH]c2c1`, the inhibition in test [1], in test [2] and in test [3] was less than 20% each time.

For the molecule `CCOC(=O)C1=C(C)NC(=S)NC1c1cccc(O)c1` (stereo not drawn), the values for the inhibition in test [1], in test [2] and in test [3] were less than 20%, less than 20% and greater than 30%, respectively.
